These results are taken from ChEMBL document CHEMBL4382264, “Melanogenesis-Inhibitory and Cytotoxic Activities of Triterpene Glycoside Constituents from the Bark of Albizia procera” (J Nat Prod, 2018).

Activity calls are given as the source filed them. The calls are words filed in the database; no cut-off is given here.

The test system of data set [1] is HL-60. In words: Induction of apoptosis in human HL60 cells assessed as early apoptotic cells at 3 uM after 24 hrs by Annexin V-FITC/propidium iodide staining based flow cytometry (reference value: 2.4%). The class given is functional. The essentials:
(§1)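 HL60 cells cultured with 3.0 μM for 0, 24 and 48 h. Cells stained with annexin V-FITC and propidium iodide and analyzed by flow cytometry for early and late apoptotic fractions. Mean of three experiments, compared against an untreated negative control.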
A general note: In flow cytometry, cells or beads pass a laser one at a time.

Data set [2] deals with B16-F10. As to the kind of experiment: Inhibition of alpha-MSH-stimulated melanogenesis in mouse B16F10 cells assessed as melanin content at 10 uM measured after 48 hrs relative to control. Further details: scale not given: the % may be the effect or the level left. The class given is functional. The procedure, abridged: (§2)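 B16F10 cells treated with test sample plus 0.10 μM α-MSH for 48 h. Melanin solubilized in 2 N NaOH–10% DMSO and read at 405 nm. Expressed as % of DMSO-treated cells (DMSO 2 μL·mL−1). Mean ± SD, n = 3.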

The test system of data set [3] is B16-F10. In words: Inhibition of alpha-MSH-stimulated melanogenesis in mouse B16F10 cells assessed as melanin content at 100 uM measured after 48 hrs relative to control. The class given is functional. Further details: scale not given: the % may be the effect or the level left. The essentials: as §2
Data set [4] is described as follows: Cytotoxicity against non-stimulated mouse B16F10 cells assessed as cell viability at 10 uM relative to control. The class given is cell-based, B16-F10. The conditions noted are these: read-out: Activity. The procedure, abridged: (§3)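 B16 melanoma cells tested for viability at 10 or 100 μM. Absorbance read at 570 nm (test) minus 630 nm (reference). Expressed as % of DMSO control (DMSO 2 μL·mL−1). Mean ± SD, n = 3.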

A short description of data set [5]: Cytotoxicity against non-stimulated mouse B16F10 cells assessed as cell viability at 100 uM relative to control. The class given is cell-based, B16-F10. Particulars: read-out: Activity. The essentials: as §3
In data set [6] the test system is B16-F10. As to the kind of experiment: Selectivity index, ratio of compound effect for cytotoxicity against non-stimulated mouse B16F10 cells assessed as cell viability at 10 uM to compound effect for inhibition of alpha-MSH-stimulated melanogenesis in mouse B16F10 cells assessed as melanin content at 10 uM.
Data set [7] concerns B16-F10. In words: Selectivity index, ratio of compound effect for cytotoxicity against non-stimulated mouse B16F10 cells assessed as cell viability at 100 uM to compound effect for inhibition of alpha-MSH-stimulated melanogenesis in mouse B16F10 cells assessed as melanin content at 100 uM.
Data set [8] deals with HL-60. As to the kind of experiment: Cytotoxicity against human HL60 cells assessed as reduction in cell viability after 48 hrs by MTT assay. The class given is functional, cell-based. The conditions noted are these: HL-60, 48 h. The procedure, abridged:
(§4)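 Cells exposed to compounds from 1 × 10−4 to 1 × 10−6 M for 48 h. Viability read by MTT. IC50 derived from five concentrations, each run in triplicate.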
(In general: Formazan colour is commonly taken as a measure of viable cells.)

For data set [9], the system named is AZ-521 cell line. As to the kind of experiment: Cytotoxicity against human AZ-521 cells assessed as reduction in cell viability after 48 hrs by MTT assay. The class given is functional, cell-based. Particulars: AZ-521, 48 h. The procedure, abridged: as §4
The test system of data set [10] is SK-BR-3. In words: Cytotoxicity against human SKBR3 cells assessed as reduction in cell viability after 48 hrs by MTT assay. The class given is functional, cell-based. Particulars: SK-BR-3, 48 h. The procedure, abridged: as §4
Data set [11] concerns A549. As to the kind of experiment: Cytotoxicity against human A549 cells assessed as reduction in cell viability after 48 hrs by MTT assay. The class given is functional, cell-based. The conditions noted are these: A549, 48 h. The procedure, abridged: as §4
The test system of data set [12] is WI-38. In words: Cytotoxicity against human WI38 cells assessed as reduction in cell viability after 48 hrs by MTT assay. Particulars: WI-38, 48 h. The class given is cell-based. The essentials: as §4
The nature of data set [13]: Selectivity index, ratio of IC50 for human […] cells to IC50 for human A549 cells. The procedure, abridged:
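Selectivity index equals the IC50 against WI38 normal cells divided by the IC50 against A549 cells.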

Data set [14] has as its system HL-60. In words: Induction of apoptosis in human HL60 cells assessed as cell shrinkage at 0.3 to 3 uM after 24 hrs by Hoechst 33342 staining based fluorescence microscopic analysis. The class given is functional. Particulars: 1 to 3 uM, in the assay text read “1 to 3 uM” for “0.3 to 3 uM”. The procedure, abridged: (§5)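 HL60 cells treated for 24 h, fixed in 4% paraformaldehyde, and nuclei stained with Hoechst 33342. Cell shrinkage, nuclear fragmentation and chromatin condensation scored by fluorescence microscopy.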

For data set [15], the system named is HL-60. As to the kind of experiment: Induction of apoptosis in human HL60 cells assessed as fragmentation of nuclei at 1 to 3 uM after 24 hrs by Hoechst 33342 staining based fluorescence microscopic analysis. The class given is functional, cell-based. The essentials: as §5
Data set [16] concerns HL-60. In words: Induction of apoptosis in human HL60 cells assessed as chromatin condensation at 1 to 3 uM after 24 hrs by Hoechst 33342 staining based fluorescence microscopic analysis. The class given is functional, cell-based. The essentials: as §5
Data set [17] concerns HL-60. As to the kind of experiment: Induction of apoptosis in human HL60 cells assessed as late apoptotic cells at 3 uM after 24 hrs by Annexin V-FITC/propidium iodide staining based flow cytometry (reference value: 3%). The class given is functional. The essentials:
as §1

Data set [18] concerns HL-60. In words: Induction of apoptosis in human HL60 cells assessed as early apoptotic cells at 3 uM after 48 hrs by Annexin V-FITC/propidium iodide staining based flow cytometry (reference value: 0.8%). The class given is functional. The essentials:
as §1

The test system of data set [19] is HL-60. In words: Induction of apoptosis in human HL60 cells assessed as late apoptotic cells at 3 uM after 48 hrs by Annexin V-FITC/propidium iodide staining based flow cytometry (reference value: 1.9%). The class given is functional. The procedure, abridged: as §1
Data set [20] relates to HL-60. As to the kind of experiment: Induction of apoptosis in human HL60 cells assessed as increase in cleaved caspase-3 expression at 3 uM after 24 to 48 hrs by Western blot analysis. The class given is functional, cell-based. The essentials:
(§6)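 HL60 cells treated with 3.0 μM for 24 and 48 h, then lysed in RIPA buffer. Total protein cleared by centrifugation and quantified by BCA. Procaspase and cleaved caspase-3, -8 and -9 levels assessed by Western blot.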

Data set [21] has as its system HL-60. In words: Induction of apoptosis in human HL60 cells assessed as increase in cleaved caspase-8 expression at 3 uM after 24 to 48 hrs by Western blot analysis. The class given is functional, cell-based. The procedure, abridged:
as §6
For orientation: In western blotting, separated proteins are transferred to a membrane and probed.

For data set [22], the system named is HL-60. In words: Induction of apoptosis in human HL60 cells assessed as increase in cleaved caspase-9 expression at 3 uM after 24 to 48 hrs by Western blot analysis. The class given is functional, cell-based. The procedure, abridged:
as §6

As a reminder, the IC50 is the concentration that gives 50% inhibition. Regarding `C=C[C@@](C)(O)CC/C=C(\C)C(=O)O[C@H]1[C@H](O)[C@@H](O)[C@H](O[C@](C)(C=C)CCCC(C)C(=O)O[C@H]2C[C@]3(C(=O)O[C@@H]4O[C@H](CO)[C@@H](O)[C@H](O)[C@H]4O[C@@H]4O[C@@H](C)[C@H](O[C@@H]5O[C@@H](CO)[C@H](O)[C@H]5O)[C@@H](O[C@@H]5O[C@H](CO)[C@@H](O)[C@H](O)[C@H]5O)[C@H]4O)[C@H](O)C[C@]4(C)C(=CC[C@@H]5[C@@]6(C)CC[C@H](O[C@@H]7O[C@H](CO[C@@H]8OC[C@H](O)[C@H](O)[C@H]8O[C@@H]8OC[C@@H](O)[C@H](O)[C@H]8O)[C@@H](O)[C@H](O)[C@H]7O[C@@H]7O[C@H](CO)[C@@H](O)[C@H](O)[C@H]7O)C(C)(C)[C@@H]6CC[C@]54C)[C@@H]3CC2(C)C)O[C@@H]1C` (some centres not stated), the Activity in [1] came to 19%; in data set [2], 80.9%; in [3], 50.7%; in data set [17], 22.7%; in data set [18], 38.2%; in data set [19], 42.2%. Moreover, the viability at 10 µM in data set [4] was found to be 103%. In [5], the viability at 100 µM was 100%. Moreover, the Ratio in [6] came to 0.78; in data set [7] it was 0.51. Besides, the IC50 was 300 nM in data set [8]; 500 nM in data set [9]; 1300 nM in data set [10]; 300 nM in data set [11]; 5100 nM in data set [12]. Also, the “Ratio IC50” value in data set [13] was 16.9. Moreover, the outcome in [14], in data set [15], in [16], in data set [20], in [21] and in data set [22] was Active.
